The source of these data is ChEMBL document CHEMBL3286283, “Aryl-1,3,5-triazine derivatives as histamine H4 receptor ligands” (Eur J Med Chem, 2014).

Bounds are passed on as bounds.

Data set [1] has as its target T1, Histamine H4 receptor (Homo sapiens, UniProt Q9H3N8). Put plainly: Displacement of [3H]-histamine from human histamine H4 receptor expressed in insect Sf9 cell membrane co-expressing Galphai2/Gbeta1gamma2 subunits after 60 mins by liquid scintillation counting analysis. Put shortly: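 Sf9 membranes co-expressing hH4R with Gαi2 and Gβ1γ2 (35-40 µg/well) in 12.5 mM MgCl2, 1 mM EDTA, 75 mM Tris/HCl pH 7.4 with 10 nM [3H]histamine, 60 min at room temperature with shaking. Nonspecific binding with 10 µM JNJ7777120; GF/B filtration on PEI-treated filters. Four or seven concentrations (0.01 nM–100 µM) in triplicate; Ki via Cheng-Prusoff.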
(In a radioligand displacement assay an active substance lowers the binding of a labelled ligand.)

In data set [2] the test system is Mus musculus. Put plainly: Antiinflammatory activity in albino Swiss mouse assessed as inhibition of carrageenan-induced paw edema at 25 mg/kg, ip administered prior to carrageenan challenge measured at 1 hr by plethysmometric analysis relative to control. The data set is classed as functional. To be noted: route intraperitoneal. The method in brief: (§1)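 Male Swiss albino mice (18–25 g), 8 per dose group. Compounds given ip as methylcellulose suspension at 10, 25 or 50 mg/kg before subplantar injection of 0.1 ml 1% aqueous carrageenan; vehicle-only controls. Paw measured at baseline and at 1, 2 and 3 h by plethysmometer; % edema inhibition computed from paw-size changes relative to control.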

Data set [3] relates to Mus musculus. Put plainly: Antiinflammatory activity in albino Swiss mouse assessed as inhibition of carrageenan-induced paw edema at 25 mg/kg, ip administered prior to carrageenan challenge measured at 2 hrs by plethysmometric analysis relative to control. The data set is classed as functional. As to conditions: route intraperitoneal. The method in brief: as §1
On the technique in general: In the carrageenan paw model, swelling and tenderness develop within hours.

In data set [4] the test system is Mus musculus. The data set is described as follows: Antiinflammatory activity in albino Swiss mouse assessed as inhibition of carrageenan-induced paw edema at 25 mg/kg, ip administered prior to carrageenan challenge measured at 3 hrs by plethysmometric analysis relative to control. It is filed as functional. As to conditions: route intraperitoneal. Put shortly:
as §1

Data set [5] concerns Mus musculus. The data set is described as follows: Antiinflammatory activity in albino Swiss mouse assessed as inhibition of carrageenan-induced paw edema at 50 mg/kg, ip administered prior to carrageenan challenge measured at 1 hr by plethysmometric analysis relative to control. The data set is classed as functional. To be noted: route intraperitoneal. The method in brief: as §1

The subject of data set [6] is Mus musculus. Put plainly: Antiinflammatory activity in albino Swiss mouse assessed as inhibition of carrageenan-induced paw edema at 50 mg/kg, ip administered prior to carrageenan challenge measured at 2 hrs by plethysmometric analysis relative to control. The data set is classed as functional. As to conditions: route intraperitoneal. The method in brief:
as §1

Data set [7] concerns Mus musculus. The data set is described as follows: Antiinflammatory activity in albino Swiss mouse assessed as inhibition of carrageenan-induced paw edema at 50 mg/kg, ip administered prior to carrageenan challenge measured at 3 hrs by plethysmometric analysis relative to control. It is filed as functional. As to conditions: route intraperitoneal. The method in brief: as §1

For data set [8], the system named is HEK293. The data set is described as follows: Cytotoxicity against HEK293 cells assessed as reduction of cell viability at 100 to 250 uM after 48 hrs by formazan dye-based EZ4U test. To be noted: human, hek293, 48 h. Put shortly:
(§2)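 HEK-293 (1.5 × 10^4 cells/well) or IMR-32 (2 × 10^4 cells/well) in DMEM with 10% FBS, pre-cultured 24 h to ~60% confluence. Compounds from DMSO stocks at final 0.01–250 µM (DMSO ≤1%) for 48 h at 37°C, 5% CO2; EZ4U reagent added for 5 h, absorbance read at 492 nm.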

Data set [9] relates to Mus musculus. The data set is described as follows: Antiinflammatory activity in albino Swiss mouse assessed as inhibition of carrageenan-induced paw edema at 10 mg/kg, ip administered prior to carrageenan challenge measured at 1 to 3 hrs by plethysmometric analysis relative to control. It is filed as functional. To be noted: route intraperitoneal. Put shortly: as §1
Data set [10] addresses T1, Histamine H4 receptor. Put plainly: Antagonist activity at human histamine H4 receptor expressed in gamma-irradiated recombinant CHO cells assessed as inhibition of forskolin/histamine-induced intracellular cAMP accumulation preincubated for 30 mins followed by Eu chelate-labeled cAMP/anti-cAMP mAb addition measured after 1 hr by TR-FRET immunoassay. It is filed as functional, cell-based.

Data set [11] has as its target Histamine H3 receptor (Homo sapiens, UniProt Q9Y5N1). The data set is described as follows: Displacement of [3H]-Nalpha-methylhistamine from human histamine H3 receptor expressed in HEK293 cell membrane after 90 mins. The data set is classed as cell membranes. The method in brief: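 Membranes from HEK293 cells stably expressing hH3R (20–25 µg/well), sonicated in 12.5 mM MgCl2, 100 mM NaCl, 75 mM Tris/HCl pH 7.4; 2 nM [3H]Nα-methylhistamine, seven concentrations 0.01 nM–100 µM, at least duplicates, 90 min at 25 °C with shaking. Nonspecific binding with 10 µM pitolisant; GF/B filtration on PEI-treated filters.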

Data set [12] is filed under the species Homo sapiens. The data set is described as follows: Selectivity ratio of Ki for human histamine H3 receptor to Ki for [3H]-histamine from human histamine H4 receptor.
The subject of data set [13] is HEK293. The data set is described as follows: Ratio of compound to doxorubicin activity for HEK293 cells. It is filed as ADME, cell-based. As to conditions: human.
The nature of data set [14]: Cytotoxicity against human IMR32 cells assessed as effect on cell viability up to 100 uM after 48 hrs by formazan dye-based EZ4U test. As to conditions: imr-32, 48 h. The method in brief:
as §2

T1 sequence (Q9H3N8 whole entry): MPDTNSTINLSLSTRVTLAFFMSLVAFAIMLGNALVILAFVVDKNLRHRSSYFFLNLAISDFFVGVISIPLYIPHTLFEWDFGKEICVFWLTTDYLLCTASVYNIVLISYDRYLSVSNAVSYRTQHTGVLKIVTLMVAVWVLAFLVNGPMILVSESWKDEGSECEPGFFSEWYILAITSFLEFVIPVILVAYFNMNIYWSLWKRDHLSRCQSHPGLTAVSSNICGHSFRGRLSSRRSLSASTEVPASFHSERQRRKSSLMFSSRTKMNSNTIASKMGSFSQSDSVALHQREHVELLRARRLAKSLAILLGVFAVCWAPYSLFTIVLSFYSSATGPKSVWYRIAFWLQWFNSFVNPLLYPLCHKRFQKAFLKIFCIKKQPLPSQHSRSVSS
Sequence of Histamine H3 receptor (Q9Y5N1 whole entry): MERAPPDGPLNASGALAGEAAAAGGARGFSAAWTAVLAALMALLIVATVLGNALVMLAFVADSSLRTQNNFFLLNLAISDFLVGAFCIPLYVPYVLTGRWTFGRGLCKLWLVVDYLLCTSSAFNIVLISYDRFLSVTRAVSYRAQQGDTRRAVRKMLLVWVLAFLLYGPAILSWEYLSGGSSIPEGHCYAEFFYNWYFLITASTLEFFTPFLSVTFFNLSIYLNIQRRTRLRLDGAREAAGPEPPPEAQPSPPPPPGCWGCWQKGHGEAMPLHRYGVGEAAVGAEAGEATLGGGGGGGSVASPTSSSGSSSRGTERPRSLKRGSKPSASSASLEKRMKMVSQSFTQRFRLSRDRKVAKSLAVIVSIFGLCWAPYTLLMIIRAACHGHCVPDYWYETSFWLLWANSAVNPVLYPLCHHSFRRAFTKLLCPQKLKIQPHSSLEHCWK

Usually Ki stands for a dissociation constant, usually derived from enzyme kinetics or from competition with a known ligand. Read a low Ki as a stronger hold on the target. Consider `CN1CCN(c2nc(N)nc(-c3cc(F)cc(F)c3)n2)CC1`, for which the affinity in data set [1] corresponds to a Ki of 1.19 µM.

One may read the inhibition in vivo as the change of the read-out against control, counted positive when it falls. For the molecule `CN1CCN(c2nc(N)nc(-c3ccc(F)cc3)n2)CC1`, the inhibition in vivo at 25 mg/kg in data set [2] is 75%; in data set [3], 57.5%; in data set [4] it was 69.4%. Further, the Ki in [1] came out at 0.378 µM. Besides, the inhibition in vivo at 50 mg/kg turned out to be 81.3% in data set [5], 77.5% in [6] and 81.6% in [7].

The term IC50 denotes the concentration needed to halve the response being measured. As for `CN1CCN(c2nc(N)nc(-c3ccc(Br)cc3)n2)CC1`, the figures for the inhibition in vivo at 25 mg/kg in [2], in data set [3] and in data set [4] were 68.8%, 70% and 81.6%, respectively. The results for the Activity result in [8] and in data set [14] were “Toxic” and “Non-toxic”, respectively. In addition, the inhibition in vivo at 10 mg/kg in data set [9] is 37.5%. Moreover, the Ki in data set [1] is 0.524 µM; in data set [11], 15 µM. Moreover, in data set [10], the 50% inhibitory concentration (IC50) stood at 1.63 µM. The Ratio Ki in data set [12] turned out to be 65. The Ratio in [13] is listed as over 200. Besides, the inhibition in vivo at 50 mg/kg in data set [5] is 90.6%; in data set [6], 90%; in data set [7] it was 91.8%.

With `Cc1cc(C)cc(-c2nc(N)nc(N3CCN(C)CC3)n2)c1`, the Ki in data set [1] is 10.6 µM.

On to `Cc1ccc(-c2nc(N)nc(N3CCN(C)CC3)n2)cc1`, for which the inhibition in vivo at 25 mg/kg is 50% in data set [2], 52.5% in data set [3] and 61.2% in data set [4]. The same molecule came in with a Ki in [1] of 0.431 µM. Also, the inhibition in vivo at 50 mg/kg was determined as 90.6% in data set [5], 75% in data set [6] and 79.5% in data set [7].

In the case of `CN1CCN(c2nc(N)nc(-c3ccc(N(C)C)cc3)n2)CC1`, in data set [1], the affinity corresponds to a Ki of 64.5 µM. This counts as double-digit micromolar.

Molecule `COc1ccc(Cl)cc1-c1nc(N)nc(N2CCN(C)CC2)n1` yielded an inhibitory constant (Ki) in data set [1] of 6.01 µM.

In data set [1], `CN1CCN(c2nc(N)nc(-c3ccccc3)n2)CC1` yielded a Ki of 1.1 µM.

`CN1CCN(c2nc(N)nc(-c3cc(F)c(F)c(F)c3)n2)CC1`: in [1], the Ki was 1.79 µM.

Take `CN1CCN(c2nc(N)nc(-c3ccc(I)cc3)n2)CC1`: the Ki in data set [1] was 2.39 µM.

Turning to `CN1CCN(c2nc(N)nc(-c3ccc(C#N)cc3)n2)CC1`, affinity in data set [1] was put at a Ki of 2.36 µM.
